Data set [1] has as its target Epidermal growth factor receptor (Homo sapiens, UniProt P00533). The experiment in a line: Inhibition of probe binding to wild type EGFR (unknown origin) using rabbit reticulate lysate system after 1 hr by luminescence assay.
Data set [2] addresses T1, Epidermal growth factor receptor (Homo sapiens, UniProt P00533, L858R).
In data set [3] the target is T1, Epidermal growth factor receptor. The experiment in a line: Binding affinity to human partial length EGFR L858R mutant (R669 to V1011 residues) expressed in bacterial expression system by kinomescan assay. An outline of the steps: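 Competition binding against an immobilized active-site-directed ligand; bound kinase quantified by qPCR of its DNA tag. Kd taken from duplicate 11-point dose-response curves.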

The target in data set [4] is Epidermal growth factor receptor (Homo sapiens, UniProt P00533, E746-A750DEL). The data set is described as follows: Binding affinity to human partial length EGFR E746-A750 deletion mutant expressed in bacterial expression system by KinomeScan assay. An outline of the steps: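 Competition binding against an immobilized active-site-directed ligand. Bound kinase is quantified by qPCR of its DNA tag. Kd values come from duplicate 11-point dose-response curves.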

Data set [5] deals with Receptor tyrosine-protein kinase erbB-2 (Homo sapiens, UniProt P04626). The data set is described as follows: Inhibition of probe binding to HER2 (unknown origin) using rabbit reticulate lysate system after 1 hr by luminescence assay. An outline of the steps: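 Homogeneous competition binding in rabbit reticulocyte lysate with kinase expressed in the lysate. IC50 taken from a ten-point dose-response curve; value is the average of triplicate experiments.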

The species entered for a further data set is Homo sapiens. The data set is described as follows: Selectivity ratio, ratio of IC50 for probe binding to HER2 (unknown origin) to IC50 for probe binding to EGFR L858R mutant (unknown origin). Put shortly:
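Ratio of two IC50 values measured in the rabbit reticulocyte lysate competition binding assay: HER2 and EGFR L858R. Each IC50 comes from displacement of an active-site-dependent probe, read by luminescence, with a ten-point dose-response. Each IC50 is the average of triplicate experiments.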

Data set [6] in a line: Half life in rat S9 fraction. The class given is ADME, subcellular.
Data set [7] deals with T1, Epidermal growth factor receptor. The experiment in a line: Binding affinity to human partial length EGFR L858R mutant (R669 to V1011 residues) expressed in bacterial expression system under full equilibrating condition by scanKINETIC assay. An outline of the steps:
(§1)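 Binding kinetics are read from Kd values measured under four dose-response arms. Arm A is full equilibration. Arm B is equilibrate, then 3-fold dilution, then equilibrate. Arm C is partial equilibration. Arm D is predilution followed by full equilibration. Comparing the arms assesses reversibility of binding.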

For data set [8] the target is unchanged. The experiment in a line: Binding affinity to human partial length EGFR L858R mutant (R669 to V1011 residues) expressed in bacterial expression system under equilibrate/3-fold dilution/eqiulibrate condition by scanKINETIC assay. An outline of the steps:
as §1

Data set [9] shares this target. The data set is described as follows: Binding affinity to human partial length EGFR L858R mutant (R669 to V1011 residues) expressed in bacterial expression system under partial equilibration condition by scanKINETIC assay. Put shortly: as §1
The target is the same in data set [10]. The experiment in a line: Binding affinity to human partial length EGFR L858R mutant (R669 to V1011 residues) expressed in bacterial expression system under predilution/full equilibration condition by scanKINETIC assay. Put shortly: as §1
Another data set has as its system A549. The data set is described as follows: cells. The format is functional. To be noted: Homo sapiens, A549, 48 h.
In data set [11] the test system is NCI-H322M. The data set is described as follows: cells. The class given is functional. The conditions noted are these: Homo sapiens, 48 h.
The subject of another data set is NCI-H460. The data set is described as follows: cells. The class given is functional. The conditions noted are these: Homo sapiens, NCI-H460, 48 h.
Data set [12] concerns CCRF-CEM. The data set is described as follows: cells. The format is functional. To be noted: Homo sapiens, 48 h.
Data set [13] has as its system MOLT-4. The experiment in a line: cells. The format is functional. The conditions noted are these: Homo sapiens, MOLT-4, 48 h.
Data set [14] relates to NCI-H322M. The experiment in a line: Cytotoxicity against human NCI-H322M cells assessed as reduction in measured protein incubated for 48 hrs by SRB assay. The format is functional. The conditions noted are these: read-out: LC50 (the source's name). An outline of the steps:
(§2)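 Tested in the NCI-60 panel with a five-dose response curve, each value the mean of 2 experiments.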
For orientation: The SRB assay estimates cell density from bound dye.

The test system of data set [15] is CCRF-CEM. The experiment in a line: Cytotoxicity against human CCRF-CEM cells assessed as reduction in measured protein incubated for 48 hrs by SRB assay. The format is functional. To be noted: read-out: LC50 (the source's name). An outline of the steps:
as §2

Data set [16] has as its system MOLT-4. The experiment in a line: Cytotoxicity against human MOLT4 cells assessed as reduction in measured protein incubated for 48 hrs by SRB assay. The class given is functional. To be noted: MOLT-4, 48 h, read-out: LC50 (the source's name). Put shortly: as §2
For data set [17], the system named is NCI-H322M. The experiment in a line: Therapeutic index, ratio of LC50 for human NCI-H322M cells to GI50 for human NCI-H322M cells. The format is functional. An outline of the steps:
(§3)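 NCI-60 panel screen using five-dose response curves, each value an average of 2 experiments. […] The therapeutic index is calculated as LC50/GI50 for the same cell line.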

The test system of data set [18] is CCRF-CEM. The experiment in a line: Therapeutic index, ratio of LC50 for human CCRF-CEM cells to GI50 for human CCRF-CEM cells. The format is functional. An outline of the steps: as §3
Data set [19] concerns MOLT-4. The data set is described as follows: Therapeutic index, ratio of LC50 for human MOLT4 cells to GI50 for human MOLT4 cells. The format is functional. Put shortly: as §3
A short description of data set [20]: Half life in human S9 fraction. The format is ADME, subcellular.

The structures appear in SMILES notation.

T1 sequence (P00533 25-1210 L858R limits assumed): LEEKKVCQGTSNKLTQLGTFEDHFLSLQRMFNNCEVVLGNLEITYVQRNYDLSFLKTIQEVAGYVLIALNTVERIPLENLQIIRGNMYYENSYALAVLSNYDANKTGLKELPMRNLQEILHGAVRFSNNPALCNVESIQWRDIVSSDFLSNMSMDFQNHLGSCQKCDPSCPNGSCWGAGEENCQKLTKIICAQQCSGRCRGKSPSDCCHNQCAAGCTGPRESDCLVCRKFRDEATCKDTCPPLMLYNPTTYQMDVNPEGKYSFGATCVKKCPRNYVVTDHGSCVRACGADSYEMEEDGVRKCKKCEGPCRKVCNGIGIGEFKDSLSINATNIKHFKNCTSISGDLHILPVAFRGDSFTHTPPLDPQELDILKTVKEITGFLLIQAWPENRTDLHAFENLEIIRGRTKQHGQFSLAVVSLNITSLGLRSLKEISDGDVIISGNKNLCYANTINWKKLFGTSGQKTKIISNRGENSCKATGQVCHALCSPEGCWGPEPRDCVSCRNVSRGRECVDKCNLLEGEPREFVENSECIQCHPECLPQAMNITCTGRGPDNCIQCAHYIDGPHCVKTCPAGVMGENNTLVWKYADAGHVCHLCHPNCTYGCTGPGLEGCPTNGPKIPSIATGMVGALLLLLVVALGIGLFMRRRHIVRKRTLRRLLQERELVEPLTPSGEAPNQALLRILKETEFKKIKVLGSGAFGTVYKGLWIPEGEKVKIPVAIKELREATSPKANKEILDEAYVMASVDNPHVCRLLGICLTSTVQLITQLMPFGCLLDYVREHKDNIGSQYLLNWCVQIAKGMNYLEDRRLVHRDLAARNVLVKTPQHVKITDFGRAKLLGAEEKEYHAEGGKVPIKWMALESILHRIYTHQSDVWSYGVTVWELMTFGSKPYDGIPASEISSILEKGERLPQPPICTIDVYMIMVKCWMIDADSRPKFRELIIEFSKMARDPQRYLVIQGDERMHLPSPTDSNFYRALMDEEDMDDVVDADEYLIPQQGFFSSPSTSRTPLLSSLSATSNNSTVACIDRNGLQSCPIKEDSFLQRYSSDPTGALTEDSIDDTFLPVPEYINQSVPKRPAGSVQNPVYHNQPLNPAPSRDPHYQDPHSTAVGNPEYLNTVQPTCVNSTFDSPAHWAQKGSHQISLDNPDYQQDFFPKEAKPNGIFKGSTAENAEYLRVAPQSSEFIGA
Receptor tyrosine-protein kinase erbB-2, sequence (P04626 whole entry): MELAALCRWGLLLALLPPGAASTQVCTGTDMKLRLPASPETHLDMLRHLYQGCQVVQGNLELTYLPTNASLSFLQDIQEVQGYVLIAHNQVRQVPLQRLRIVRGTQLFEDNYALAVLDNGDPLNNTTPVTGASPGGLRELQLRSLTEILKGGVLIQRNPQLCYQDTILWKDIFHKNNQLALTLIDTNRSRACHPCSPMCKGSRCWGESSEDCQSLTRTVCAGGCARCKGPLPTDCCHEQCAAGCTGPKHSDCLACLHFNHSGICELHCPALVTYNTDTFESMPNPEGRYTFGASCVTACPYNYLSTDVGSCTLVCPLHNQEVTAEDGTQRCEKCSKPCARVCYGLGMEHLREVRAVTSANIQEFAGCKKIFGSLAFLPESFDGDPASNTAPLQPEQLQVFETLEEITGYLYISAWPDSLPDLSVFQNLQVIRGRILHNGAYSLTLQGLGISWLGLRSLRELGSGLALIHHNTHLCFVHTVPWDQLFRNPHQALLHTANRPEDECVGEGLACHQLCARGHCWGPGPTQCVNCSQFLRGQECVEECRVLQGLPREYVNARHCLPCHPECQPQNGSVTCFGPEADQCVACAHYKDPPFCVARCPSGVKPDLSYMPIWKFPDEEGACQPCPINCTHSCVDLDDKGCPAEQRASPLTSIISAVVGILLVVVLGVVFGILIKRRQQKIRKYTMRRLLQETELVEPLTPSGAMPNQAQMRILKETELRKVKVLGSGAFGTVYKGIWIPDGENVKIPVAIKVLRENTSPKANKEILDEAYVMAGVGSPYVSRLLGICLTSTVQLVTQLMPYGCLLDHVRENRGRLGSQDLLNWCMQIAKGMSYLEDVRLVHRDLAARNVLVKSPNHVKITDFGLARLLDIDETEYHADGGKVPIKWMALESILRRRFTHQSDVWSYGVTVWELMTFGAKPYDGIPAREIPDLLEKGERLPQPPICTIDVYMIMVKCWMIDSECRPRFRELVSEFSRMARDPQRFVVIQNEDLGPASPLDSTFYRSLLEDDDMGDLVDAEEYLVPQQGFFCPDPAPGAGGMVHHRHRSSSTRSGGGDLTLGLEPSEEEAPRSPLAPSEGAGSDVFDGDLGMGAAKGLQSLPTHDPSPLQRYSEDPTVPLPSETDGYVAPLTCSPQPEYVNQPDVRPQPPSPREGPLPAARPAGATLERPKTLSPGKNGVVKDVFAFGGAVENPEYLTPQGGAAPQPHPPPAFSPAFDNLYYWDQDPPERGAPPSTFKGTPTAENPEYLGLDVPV
Epidermal growth factor receptor (Homo sapiens, UniProt P00533), sequence (P00533 whole entry): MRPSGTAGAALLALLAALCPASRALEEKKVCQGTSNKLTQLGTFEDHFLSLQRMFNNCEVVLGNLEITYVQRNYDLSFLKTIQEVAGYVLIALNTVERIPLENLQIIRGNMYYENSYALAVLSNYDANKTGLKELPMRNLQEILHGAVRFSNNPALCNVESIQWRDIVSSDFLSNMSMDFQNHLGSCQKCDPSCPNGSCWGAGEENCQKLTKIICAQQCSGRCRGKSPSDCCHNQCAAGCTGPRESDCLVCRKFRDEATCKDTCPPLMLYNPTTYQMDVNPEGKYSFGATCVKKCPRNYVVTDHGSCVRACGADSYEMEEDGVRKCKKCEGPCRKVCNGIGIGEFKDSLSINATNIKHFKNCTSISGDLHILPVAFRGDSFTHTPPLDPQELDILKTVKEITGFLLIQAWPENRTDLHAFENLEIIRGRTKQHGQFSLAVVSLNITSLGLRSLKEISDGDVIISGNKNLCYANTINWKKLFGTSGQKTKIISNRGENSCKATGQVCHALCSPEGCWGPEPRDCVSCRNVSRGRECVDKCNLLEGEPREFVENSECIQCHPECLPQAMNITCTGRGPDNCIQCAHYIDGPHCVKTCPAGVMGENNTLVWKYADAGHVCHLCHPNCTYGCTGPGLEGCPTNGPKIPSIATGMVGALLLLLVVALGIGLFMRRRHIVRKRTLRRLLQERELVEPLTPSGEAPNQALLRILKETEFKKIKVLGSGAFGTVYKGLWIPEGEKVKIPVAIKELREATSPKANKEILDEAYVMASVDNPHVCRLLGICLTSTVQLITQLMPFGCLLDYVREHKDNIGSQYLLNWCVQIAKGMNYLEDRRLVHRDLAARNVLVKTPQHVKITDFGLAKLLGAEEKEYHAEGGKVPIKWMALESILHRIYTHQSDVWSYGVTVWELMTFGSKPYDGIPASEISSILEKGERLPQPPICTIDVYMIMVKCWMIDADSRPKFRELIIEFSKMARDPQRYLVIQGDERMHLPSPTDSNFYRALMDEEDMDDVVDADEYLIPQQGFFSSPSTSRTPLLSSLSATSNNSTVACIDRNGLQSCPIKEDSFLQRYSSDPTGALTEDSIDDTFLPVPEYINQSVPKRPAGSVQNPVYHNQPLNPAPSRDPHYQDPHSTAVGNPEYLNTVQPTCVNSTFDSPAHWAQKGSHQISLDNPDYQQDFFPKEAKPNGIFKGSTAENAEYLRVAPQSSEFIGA
Epidermal growth factor receptor (Homo sapiens, UniProt P00533, E746-A750DEL), sequence (P00533 whole entry E746-A750del, looked up): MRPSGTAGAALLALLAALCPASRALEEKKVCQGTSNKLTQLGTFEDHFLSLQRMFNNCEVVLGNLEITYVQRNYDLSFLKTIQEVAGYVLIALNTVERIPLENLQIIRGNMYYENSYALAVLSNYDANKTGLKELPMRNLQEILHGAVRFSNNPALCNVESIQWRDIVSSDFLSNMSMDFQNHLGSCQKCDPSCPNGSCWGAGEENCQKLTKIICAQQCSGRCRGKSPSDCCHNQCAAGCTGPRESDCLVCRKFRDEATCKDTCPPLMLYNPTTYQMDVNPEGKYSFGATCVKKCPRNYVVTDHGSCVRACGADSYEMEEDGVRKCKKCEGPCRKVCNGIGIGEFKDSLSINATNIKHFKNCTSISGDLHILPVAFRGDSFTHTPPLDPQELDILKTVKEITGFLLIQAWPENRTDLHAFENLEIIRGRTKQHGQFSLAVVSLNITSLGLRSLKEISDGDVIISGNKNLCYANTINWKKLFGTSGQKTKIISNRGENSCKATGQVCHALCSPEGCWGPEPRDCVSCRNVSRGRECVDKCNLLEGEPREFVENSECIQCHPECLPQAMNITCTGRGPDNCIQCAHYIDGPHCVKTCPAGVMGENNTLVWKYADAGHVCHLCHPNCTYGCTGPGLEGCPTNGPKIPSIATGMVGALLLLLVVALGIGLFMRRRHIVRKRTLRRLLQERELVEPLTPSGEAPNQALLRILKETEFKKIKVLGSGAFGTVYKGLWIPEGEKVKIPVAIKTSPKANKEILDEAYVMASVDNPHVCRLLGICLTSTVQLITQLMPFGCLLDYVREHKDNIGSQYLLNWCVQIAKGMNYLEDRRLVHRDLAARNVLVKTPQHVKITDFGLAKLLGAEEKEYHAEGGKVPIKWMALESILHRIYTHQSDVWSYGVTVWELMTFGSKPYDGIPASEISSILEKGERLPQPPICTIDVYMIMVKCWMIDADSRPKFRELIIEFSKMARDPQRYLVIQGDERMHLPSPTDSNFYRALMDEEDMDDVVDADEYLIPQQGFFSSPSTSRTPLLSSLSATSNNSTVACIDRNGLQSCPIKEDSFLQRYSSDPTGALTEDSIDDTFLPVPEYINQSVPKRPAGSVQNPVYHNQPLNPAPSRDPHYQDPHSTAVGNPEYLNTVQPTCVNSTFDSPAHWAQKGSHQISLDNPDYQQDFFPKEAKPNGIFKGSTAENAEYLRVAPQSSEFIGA

Broadly, the IC50 is the point on the concentration scale where inhibition reaches its midpoint. Broadly, the Kd is the equilibrium constant for the complex coming apart. A lower Kd goes with a tighter complex. As to `CCOc1cc2ncc(C#N)c(Nc3ccc(OCc4cccc(F)c4)c(Cl)c3)c2cc1NC(=O)C(CSC(C)=O)CSC(C)=O`, the IC50 was 340 nM in data set [1] and 26.8 nM in data set [2]. Besides, the Kd in [3] is 16 nM; in data set [4], 180 nM.
Turning to `N#Cc1cnc2ccc(NC(=O)CC3CCSS3)cc2c1Nc1ccc(OCc2cccc(F)c2)c(Cl)c1` (stereo not given), the IC50 in data set [1] is 164 nM; in [2] it was 36 nM; in data set [5], 730 nM. For the same molecule, the Ratio IC50 in the data set filed under Homo sapiens was over 25.
Broadly, the half-life is the time needed for the level to fall by half in the phase considered. The low end stands for fast loss, the high end for slow loss. The molecule `CC(C)NCC(O)COc1cccc2ccccc12` (stereo not given) [PROPRANOLOL] displayed a half-life in [6] of 27.5 min.
In [2], `CCOc1cc2ncc(C#N)c(Nc3ccc(F)c(Cl)c3)c2cc1NC(=O)CCCCC1CCSS1` (stereo not given) yielded a half-maximal inhibitory concentration (IC50) of 420 nM.
As for `N#Cc1cnc2ccc(NC(=O)C3CSSC3)cc2c1Nc1ccc(OCc2cccc(F)c2)c(Cl)c1`, the IC50 in data set [2] came out at 199 nM.
In the case of `CC(=O)SCC(CSC(C)=O)C(=O)Nc1cc2c(Nc3ccc(OCc4cccc(F)c4)c(Cl)c3)c(C#N)cnc2cc1OC[C@H](O)CO`, the Kd in data set [7] was determined as 2.1 nM; in [8], 58 nM; in [9], 5.9 nM; in [10], 60 nM.
One may read the GI50 as the concentration that inhibits growth by half. With `COc1cc2ncnc(Nc3ccc(Oc4ccc(C)nc4)c(C)c3)c2cc1NC(=O)CC1CCSS1` (stereo not given), the GI50 in the data set on A549 amounted to 760 nM; in the data set with NCI-H322M [11], 1070 nM; with NCI-H460 it was 110 nM; in the data set with CCRF-CEM [12], 220 nM; in the data set with MOLT-4 [13] it was 160 nM. Further, the CC50 in the data set on NCI-H322M [14] is over 50000 nM; in the data set on CCRF-CEM [15], over 50000 nM; in the data set with MOLT-4 [16], over 2600 nM. Also, the figures for the TI with NCI-H322M [17], in the data set on CCRF-CEM [18] and with MOLT-4 [19] were over 46.7, over 227 and 16.2, respectively.
Take `CCOc1cc2ncc(C#N)c(Nc3ccc(OCc4cccc(F)c4)c(Cl)c3)c2cc1NC(=O)CCCCC1CCSS1` (stereo not given): the results for the IC50 in data set [1] and in [2] were 730 nM and 33 nM, respectively. Further, in [3], binding was put at a Kd of 32 nM.
For the molecule `CCOc1cc2ncc(C#N)c(Nc3ccc(F)c(Cl)c3)c2cc1NC(=O)CC1CCSS1` (stereo not given), half-maximal inhibition in data set [2] (IC50) was put at 300 nM.
In the case of `Cc1ccc(Oc2ccc(Nc3c(C#N)cnc4ccc(NC(=O)CC5CCSS5)cc34)cc2C)cn1` (stereo not given), the results for the IC50 in [1], in data set [2] and in data set [5] were 8630 nM, over 10000 nM and over 10000 nM, respectively.
Turning to `N#Cc1cnc2cc(OC[C@@H](O)CO)c(NC(=O)C3CSSC3)cc2c1Nc1ccc(OCc2cccc(F)c2)c(Cl)c1`, the IC50 was 125 nM in data set [1], 9 nM in data set [2] and 167 nM in [5]. In the data set listed under Homo sapiens, the Ratio IC50 is over 25. Further, the Kd was found to be 0.7 nM in [7], 8.4 nM in data set [8], 1.9 nM in data set [9] and 16 nM in data set [10].
Regarding `O=c1ccc2ccc(O)cc2o1` [UMBELLIFERONE], the half-life in [20] turned out to be 26.6 min.
For the molecule `COc1cc2ncnc(Nc3ccc(OCc4cccc(F)c4)c(Cl)c3)c2cc1NC(=O)CC1CCSS1` (stereo not given), the IC50 amounted to 25 nM in data set [1] and 5.8 nM in [2].
On the same counts, the results for `COc1cc2ncnc(Nc3ccc(OCc4cccc(F)c4)c(Cl)c3)c2cc1NC(=O)C1CSSC1` are 76 nM and 6.5 nM.
Take `CCOc1cc2ncc(C#N)c(Nc3ccc(OCc4cccc(F)c4)c(Cl)c3)c2cc1NC(=O)C1CSSC1`: the results for the half-inhibitory concentration (IC50) in [1], in data set [2] and in data set [5] were 210 nM, 18 nM and 730 nM, respectively. Moreover, in data set [4], the Kd is 110 nM. In addition, the Ratio IC50 in the data set filed under Homo sapiens was over 25.
Consider `CCOc1cc2ncc(C#N)c(Nc3ccc(F)c(Cl)c3)c2cc1NC(=O)C1CSSC1`, for which, in [2], the IC50 was determined as 219 nM.
As for `COc1cc2ncnc(Nc3ccc(Oc4ccc(C)nc4)c(C)c3)c2cc1NC(=O)C1CSSC1`, the IC50 turned out to be 658 nM in data set [1], 413 nM in data set [2] and 590 nM in data set [5]. In the data set listed under Homo sapiens, the Ratio IC50 was 1.4.
Turning to `Cc1ccc(Oc2ccc(Nc3c(C#N)cnc4ccc(NC(=O)C5CSSC5)cc34)cc2C)cn1`, the half-maximal inhibitory concentration (IC50) in [1] and in data set [2] was over 10000 nM in each case.
Take `N#Cc1cnc2cc(OC[C@H](O)CO)c(NC(=O)C3CSSC3)cc2c1Nc1ccc(OCc2cccc(F)c2)c(Cl)c1`: the half-inhibitory concentration (IC50) is 256 nM in data set [1] and 20 nM in data set [2].
